The subject of data set [1] is Plasmodium falciparum. Briefly: Antimalarial activity against chloroquine-sensitive Plasmodium falciparum D6 assessed as growth inhibition after 18 hrs by [3H]-hypoxanthine uptake assay. It is filed as functional, organism-based. Summed up: (§1)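 P. falciparum clones D6, W2 and TM91C235; modified semiautomated microdilution. Compounds in DMSO, diluted in RPMI 1640 with 10% human plasma, tested over (1.56-100) x 10^-9 M; final DMSO 0.25-0.5%. Inoculum 0.5% parasitemia, 1% hematocrit. 24 h incubation, then [3H]-hypoxanthine added, further 18 h. Harvested and read by scintillation counting; IC50 by nonlinear regression.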

Data set [2] addresses hERG (KCNH2) (Homo sapiens, UniProt Q12809). Briefly: Inhibition of human ERG expressed in CHL cells assessed as tail current at 10 uM after 7 mins by patch clamp assay relative to control. Type of data set: cell-based. The note with it: CHL cells expressing human ERG. A general note: In patch-clamp work, channel activity is measured electrically.
For data set [3], the system named is Salmonella typhi. Put plainly: Mutagenicity in Salmonella typhi by Ames test. Type of data set: toxicity, organism-based. The note with it: salmonella enterica subsp. enterica […].
Data set [4] has as its system Plasmodium falciparum. Put plainly: Antimalarial activity against chloroquine-resistant Plasmodium falciparum W2 assessed as growth inhibition after 18 hrs by [3H]-hypoxanthine uptake assay. It is filed as functional, organism-based. Summed up:
as §1

Data set [5] in a line: Half life in mouse liver microsomes at 1 uM by LC/MS analysis. Type of data set: ADME. Summed up:
(§2)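 Compound at 1 µM final, diluted from […], with 0.5 mg/mL pooled human or mouse liver microsomes, NADP, MgCl2 and 0.1 M PBS pH 7.4. Reaction started with 1 U/mL G6PD and shaken at 37 °C. Aliquots quenched in cold acetonitrile at 0, 10, 20, 30 and 60 min and quantified by LC/MS. Half-life from log plot of total ion chromatogram area remaining.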
A general note: Liver microsomes are vesicles of endoplasmic reticulum, rich in cytochrome P450 enzymes.

In data set [6] the test system is HepG2. Put plainly: Cytotoxicity against human HepG2 cells after 48 hrs by MTT assay. It is filed as cell-based. As to conditions: HepG2, 48 h. An outline of the steps:
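HepG2 cells in supplemented MEM, plated at 9570 cells/well in 384-well format and incubated overnight at 37 °C, 5% CO2. Twelve duplicate 1.6-fold dilutions, 57–10,000 ng/ml, incubated 48 h. MTT added for 1 h at room temperature in the dark, formazan dissolved in acidified isopropanol, absorbance read. IC50 by sigmoidal variable-slope nonlinear regression; tryptanthrin control.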
A general note: Formazan colour is commonly taken as a measure of viable cells.

Data set [7] relates to Plasmodium falciparum. Briefly: Potency index, ratio of chloroquine IC50 to compound IC50 for chloroquine-resistant Plasmodium falciparum W2. It is filed as functional.
Data set [8] is described as follows: Half life in human liver microsomes at 1 uM by LC/MS analysis. It is filed as ADME. An outline of the steps:
as §2

For data set [9], the system named is Plasmodium falciparum. Briefly: Antimalarial activity against chloroquine-resistant Plasmodium falciparum C235 assessed as growth inhibition after 18 hrs by [3H]-hypoxanthine uptake assay. Type of data set: functional, organism-based. Summed up: as §1
Data set [10] concerns Plasmodium berghei. Put plainly: Antimalarial activity against erythrocytic stage of chloroquine resistant Plasmodium berghei ANKA infected in mouse assessed as cure rate at 160 mg/kg, po qd administered on day 3, 4 and 5 post infection measured 3 times per week for 30 days, starting from day 3 by Thompson test. It is filed as functional, organism-based. More on the design: dose 160 mg/kg. An outline of the steps: (§3)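 Male mice of 16-20 g inoculated intraperitoneally with 5 x 10^6 erythrocytes infected with CQ-resistant P. berghei ANKA. Drug given orally as a suspension once daily on days 3, 4 and 5 post-infection, five mice per dose. Blood films from day 3, three times weekly for 30 days. Cure means parasite-negative on day 30 or surviving 30 days. Mice losing >20% body weight sacrificed.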

The subject of data set [11] is Plasmodium berghei. Put plainly: Antimalarial activity against erythrocytic stage of chloroquine resistant Plasmodium berghei ANKA infected in mouse assessed as reduction of parasitemia at 160 mg/kg, po qd administered on day 3, 4 and 5 post infection measured 2 days post last dose relative to control. It is filed as functional. More on the design: scale not given: the % may be the effect or the level left. An outline of the steps:
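Male mice of 16-20 g inoculated intraperitoneally with 5 x 10^6 erythrocytes infected with CQ-resistant P. berghei ANKA. Drug given orally as a suspension once daily on days 3, 4 and 5 post-infection, five mice per dose. Parasitemia followed by blood films from day 3, three times weekly for 30 days; infected untreated mice served as negative controls.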

The subject of data set [12] is Mus musculus. Briefly: Toxicity in mouse infected with erythrocytic stage of chloroquine resistant Plasmodium berghei ANKA up to 160 mg/kg, po qd administered on day 3, 4 and 5 post infection measured over 30 days. It is filed as organism-based, Erythrocyte. The arrangement: dose 160 mg/kg, route oral. As to conditions: in vivo, 720 h. Summed up: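 Male mice of 16-20 g infected intraperitoneally with CQ-resistant P. berghei ANKA (5 x 10^6 infected erythrocytes). Oral dosing once daily on days 3-5, five mice per group. Animals followed for 30 days by blood films; mice losing >20% body weight sacrificed.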

The nature of data set [13]: AUClast in ICR mouse at 80 mg/kg, po. It is filed as ADME, organism-based. More on the design: time 0 - last, dose 80 mg/kg, route oral. The note with it: plasma.
Data set [14] can be described thus: Tmax in ICR mouse at 80 mg/kg, po. More on the design: dose 80 mg/kg, route oral. Type of data set: ADME, organism-based. As to conditions: in vivo. An outline of the steps:
(§4)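 Male 7-week-old ICR mice, 23–28 g, given a single intragastric dose of 80 mg/kg in DD water (100 µL/20 g). Three mice per time point; whole blood taken by cardiac puncture into lithium heparin tubes and spun to plasma. Parameters come from plasma concentration–time curves of parent drug. t1/2 = ln2/kel from the log plot. AUC by linear trapezoidal rule, extrapolated to infinity; MRT = AUMC/AUC.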

Data set [15] is described as follows: Apparent oral clearance in ICR mouse at 80 mg/kg. It is filed as ADME, organism-based. More on the design: dose 80 mg/kg, route oral. As to conditions: in vivo.
Data set [16] can be described thus: Mean residence time in ICR mouse at 80 mg/kg, po. As to conditions: in vivo. It is filed as ADME, organism-based. More on the design: dose 80 mg/kg, route oral. An outline of the steps:
as §4

Data set [17] in a line: AUCinfinity in ICR mouse at 80 mg/kg, po. It is filed as ADME, organism-based. More on the design: time infinity, dose 80 mg/kg, route oral. As to conditions: plasma. An outline of the steps: as §4
Data set [18] can be described thus: Cmax in ICR mouse at 80 mg/kg, po. Type of data set: ADME, organism-based. More on the design: dose 80 mg/kg, route oral. As to conditions: in vivo. Summed up: as §4
Data set [19] can be described thus: Elimination half life in ICR mouse at 80 mg/kg, po. More on the design: dose 80 mg/kg, route oral. It is filed as ADME, organism-based. As to conditions: in vivo, read-out: beta t1/2 (converted). An outline of the steps: as §4
Data set [20] can be described thus: Apparent volume of distribution during terminal phase in ICR mouse at 80 mg/kg, po. It is filed as ADME, organism-based. More on the design: dose 80 mg/kg, route oral. The note with it: in vivo, read-out: Vz/F.
Data set [21] has as its system Plasmodium berghei. Briefly: Antimalarial activity against erythrocytic stage of chloroquine resistant Plasmodium berghei ANKA infected in mouse assessed as cure rate at 120 mg/kg, po qd administered on day 3, 4 and 5 post infection measured 3 times per week for 30 days, starting from day 3 by Thompson test. It is filed as functional, organism-based. The arrangement: dose 120 mg/kg. An outline of the steps: as §3

The subject of data set [22] is Plasmodium berghei. Put plainly: Antimalarial activity against erythrocytic stage of chloroquine resistant Plasmodium berghei ANKA infected in mouse assessed as cure rate at 60 mg/kg, po qd administered on day 3, 4 and 5 post infection measured 3 times per week for 30 days, starting from day 3 by Thompson test. The arrangement: dose 60 mg/kg. It is filed as functional, organism-based. Summed up: as §3

≈ marks a conversion by molar mass, not a printed value. Calls of active or inactive are those of the source. The rule behind the calls is not given here.

From ChEMBL document CHEMBL3421610, “Antimalarial activity of 4-amidinoquinoline and 10-amidinobenzonaphthyridine derivatives” (J Med Chem, 2015) come the findings set out here.

Chain of hERG (KCNH2) (Q12809 whole entry): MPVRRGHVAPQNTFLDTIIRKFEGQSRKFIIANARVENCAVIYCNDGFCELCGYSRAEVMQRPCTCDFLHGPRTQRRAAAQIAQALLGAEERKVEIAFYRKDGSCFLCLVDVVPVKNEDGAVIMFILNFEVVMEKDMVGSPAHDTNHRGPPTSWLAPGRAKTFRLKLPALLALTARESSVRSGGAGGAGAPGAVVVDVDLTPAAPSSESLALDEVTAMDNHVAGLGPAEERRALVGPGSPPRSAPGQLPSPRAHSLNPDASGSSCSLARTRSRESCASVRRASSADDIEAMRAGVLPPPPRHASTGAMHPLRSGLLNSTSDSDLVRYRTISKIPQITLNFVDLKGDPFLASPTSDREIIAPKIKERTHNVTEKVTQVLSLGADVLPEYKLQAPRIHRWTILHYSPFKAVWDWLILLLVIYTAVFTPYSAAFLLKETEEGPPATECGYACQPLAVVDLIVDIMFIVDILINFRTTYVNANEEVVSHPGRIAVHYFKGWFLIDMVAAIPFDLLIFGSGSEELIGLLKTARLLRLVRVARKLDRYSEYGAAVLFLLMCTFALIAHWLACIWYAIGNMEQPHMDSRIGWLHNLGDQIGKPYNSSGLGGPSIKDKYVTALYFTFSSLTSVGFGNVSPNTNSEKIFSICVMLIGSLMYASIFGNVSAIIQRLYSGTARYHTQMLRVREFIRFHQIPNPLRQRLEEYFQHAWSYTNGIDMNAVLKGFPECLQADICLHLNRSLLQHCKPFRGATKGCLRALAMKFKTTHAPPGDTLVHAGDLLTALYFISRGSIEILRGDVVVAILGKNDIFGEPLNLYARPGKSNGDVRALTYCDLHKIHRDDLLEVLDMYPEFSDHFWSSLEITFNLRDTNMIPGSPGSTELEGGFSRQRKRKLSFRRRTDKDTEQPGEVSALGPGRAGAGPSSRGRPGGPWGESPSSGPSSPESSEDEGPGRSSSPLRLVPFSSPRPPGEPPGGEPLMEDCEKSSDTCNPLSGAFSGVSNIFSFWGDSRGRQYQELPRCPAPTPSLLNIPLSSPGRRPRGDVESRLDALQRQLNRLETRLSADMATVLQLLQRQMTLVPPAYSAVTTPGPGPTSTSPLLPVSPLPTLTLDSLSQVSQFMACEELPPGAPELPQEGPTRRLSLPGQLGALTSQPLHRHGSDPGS

Turning to `CN(C)CCCN/C(=N\c1ccnc2cc(Cl)ccc12)c1ccccc1`, the IC50 in data set [1] turned out to be 2.1 nM; in data set [4] it was 9.2 nM; in [6] it was 5.13 µg/mL (≈ 14 µM); in data set [9] it was 3.4 nM. In [2], the inhibition at 7 min, 10 µM is 90.6%. In data set [3], the Activity entry is “Non-toxic”. Further, the half-life at 1 µM in [5] was 0.867 h; in data set [8] it was over 1 h. Moreover, the “Ratio IC50” value in [7] came out at 50.
For `C/C(=N/c1ccnc2cc(Cl)ccc12)NCCCN1CCCCC1`, the IC50 stood at 25 nM in data set [1], 36 nM in [4], 23.3 µg/mL (≈ 67.5 µM) in [6] and 14 nM in data set [9]. Also, in [2], the inhibition at 7 min, 10 µM worked out at 27.7%. In addition, the results for the half-life at 1 µM in data set [5] and in data set [8] were 0.417 h and over 1 h, respectively. Further, the result in data set [10] was inactive. The Activity in data set [11] is 95.4%; in [12], “Non-toxic”.
Consider `CCN(CC)CCCN/C(=N\c1ccnc2cc(Cl)ccc12)c1ccccc1`, for which the IC50 in data set [1] is 1.8 nM; in data set [4] it was 7.2 nM; in [6] it was 5.08 µg/mL (≈ 12.9 µM); in data set [9], 3.3 nM. The inhibition at 7 min, 10 µM in [2] was determined as 100%. The half-life at 1 µM in data set [5] was found to be 0.267 h; in data set [8], 0.35 h. The “Ratio IC50” value in [7] turned out to be 50.
With `CCN(CC)CCCN/C(=N\c1ccnc2cc(Cl)ccc12)C(C)C`, the AUC(0-t) in [13] came out at 3510 ng·h/mL. Further, the Tmax in data set [14] stood at 0.5 h. The IC50 in data set [1] was 22 nM; in data set [4], 42 nM; in data set [6] it was over 24.2 µg/mL; in data set [9], 25.8 nM. In addition, the half-life at 1 µM in data set [5] and in data set [8] was over 1 h throughout. For the same compound, the result in [10] was Active. For the same compound, the CL/F in data set [15] is 371 mL/min/kg. The same compound gave an MRT in data set [16] of 7.64 h. In data set [17], the AUC(0-inf) was 3620 ng·h/mL. The same compound gave a Cmax in data set [18] of 696 ng/mL. Besides, the half-life in [19] was 6.66 h. Moreover, the Vd/F in data set [20] is 214 L/kg. The Activity result in data set [12] is “Non-toxic”.
Consider `CCN(CC)CCC/N=C(\C)N(CCCN(CC)CC)c1c2ccc(Cl)cc2nc2ccc(OC)nc12`, for which, in data set [13], the AUC(0-t) was found to be 4930 ng·h/mL. In data set [14], the Tmax came to 2 h. The IC50 stood at 1.3 nM in [1], 9.5 nM in data set [4], 3.04 µg/mL (≈ 5.78 µM) in [6] and 5.1 nM in data set [9]. In data set [2], the inhibition at 7 min, 10 µM worked out at 13.8%. Also, the Activity result in data set [3] and in [12] was “Non-toxic” throughout. For the same compound, the half-life at 1 µM in data set [5] and in data set [8] was over 1 h in each case. The CL/F in data set [15] was 150 mL/min/kg. In [16], this compound came in with an MRT of 22.1 h. For the same compound, the result in [21] and in [22] was Active. This compound yielded an AUC(0-inf) in data set [17] of 8950 ng·h/mL. The compound further displayed a Cmax in data set [18] of 222 ng/mL. Also, in [19], the half-life is 47.5 h. Moreover, in [20], the Vd/F is 610 L/kg.

Broadly, the IC50 is the point on the concentration scale where inhibition reaches its midpoint. In general, inhibition refers to the relative decrease from the control value, in per cent. A word on the AUC(0-t): it is the area under the concentration-time curve up to a stated or last time point. A word on the Tmax: it is the time at which the peak concentration occurs. The CL/F is clearance divided by bioavailability, as obtained after extravascular dosing. Broadly, the MRT is the average time that molecules of a dose stay in the body. In general, AUC(0-inf) refers to total exposure, with the tail of the curve extrapolated. The Cmax is the highest concentration seen after dosing.
